Measured values: ChEMBL document CHEMBL1221375, “Structure-activity relationship study of glaziovianin A against cell cycle progression and spindle formation of HeLa S3 cells” (Bioorg Med Chem Lett, 2010)
pIC50: −log10 of the molar value. The source made the active and inactive calls. The rule behind the calls is not given here.

Assays:
[1] = Cytotoxicity against human HeLaS3 cells after 48 hrs by […] assay relative to glaziovianin A; type: functional, HeLa S3
[2] = Cytotoxicity against human HeLaS3 cells after 48 hrs by […] assay; type: functional, cell-based; conditions: HeLa S3, 48 h
In short: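 HeLa S₃ cells seeded at 3 × 10³ cells/well and incubated overnight, then exposed to a range of compound concentrations for 48 h. WST-8 reagent added for 2 h and absorbance read at 450 nm. Viability (% control) = (sample absorbance − blank) / (0 µM well absorbance) × 100.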

[3] = Cell cycle arrest in human HeLaS3 cells assessed as accumulation at M phase at 1 uM after 18 hrs by flow cytometry; type: functional, cell-based; conditions: HeLa S3
In short: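 HeLa S3 cells exposed 18 h to 1 μM compound, DMSO as vehicle control. Cells then fixed in cold (−20 °C) 70% EtOH (v/v), stained with propidium iodide. DNA content distribution obtained from total fluorescence intensities by quantitative flow cytometry.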

[4] = Cell cycle arrest in human HeLaS3 cells assessed as abnormal spindle structures with unaligned chromosomes at 1 uM after 18 hrs; type: functional, cell-based; conditions: HeLa S3
In short: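 HeLa S₃ cells given 1 µM compound or DMSO for 18 h. Microtubules immunostained with anti-α-tubulin antibody (DM1A) and chromosomes stained with Hoechst 33258. Spindle structures and chromosome alignment assessed by fluorescence microscopy.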

COc1cc2occ(-c3cc(OC)c(OC)c(OC)c3OC)c(=O)c2cc1OC
Ratio [1]: 0.027
pIC50 [2]: 4.66

COc1cc2occ(-c3ccc4c(c3)OCO4)c(=O)c2cc1OC
Ratio [1]: 0.01
pIC50 [2]: 4.25

COc1cc2occ(-c3cc(OC)c4c(c3OC)OC(C)(C)O4)c(=O)c2cc1OC
pIC50 [2]: < 4.00

COc1cc2occ(-c3cc(OC)c4c(c3OC)OCO4)c(=O)c2cc1OC [GLAZIOVIANIN A]
Activity [3]: Active
pIC50 [2]: 6.23

COc1cc2c(=O)c(-c3cc(OC)c4c(c3OC)OCO4)coc2cc1O
pIC50 [2]: < 4.00

COc1cc(-c2coc3cc(OC)c(OC)c(OC)c3c2=O)c(OC)c2c1OCO2
pIC50 [2]: < 4.00

C=CCOc1cc2occ(-c3cc(OC)c4c(c3OC)OCO4)c(=O)c2cc1OC
Activity [3]: Active
Activity [4]: Active
Ratio [1]: 3.1
pIC50 [2]: 6.72

COc1cc2c(=O)c(-c3cc(OC)c4c(c3OC)OCO4)coc2cc1OC1CCCCO1 (stereo not drawn)
pIC50 [2]: < 4.00

C#CCOc1cc2occ(-c3cc(OC)c4c(c3OC)OCO4)c(=O)c2cc1OC
Ratio [1]: 0.8
pIC50 [2]: 6.13

COc1cc2c(=O)c(-c3cc(OC)c4c(c3OC)OCO4)coc2cc1OCc1ccccc1
Ratio [1]: 0.79
pIC50 [2]: 6.12
